Most compounds without a hit are left out; they make up all but 4.6% or so of the library.
TAAR1 ag: agonists of human TAAR1 | Q96RJ0 | CHO RD-HGA16 TAAR1, Fluo-8 calcium fluorescence; vehicle wells 0%, saturating PEA agonist 100% | activation, % at 3 µM | actives 0.99% (n = 360,000) | AID 624467;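 active means activation above the mean activation of all test compounds in the run plus 3 SD, cut at about 38% in these data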
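Signal – calcium-sensitive Fluo-8 signal, excitation 470-495, emission 515-575 nm · System – RD-HGA16 (CHO) cells co-expressing Gα16 and hTAAR1 · Incubation – 17-24 h seeding, 75 min 37 °C dye, 30 min RT · Compound dosing – 3 µM single concentration · Repeats – no replicates (n 1)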
CHO parental Ca: counter-screen for OX1R antagonists: effect in parental CHO cells; parental CHO-K1, ATP-induced calcium, Fluo-8 fluorescence; actives 0.63% (n = 330,000); inhibition, % at 5.6 µM;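 active means inhibition above that plate's mean sample inhibition plus 3 SD, cut at about 26% in these data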;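 further: 0% = ATP-challenged DMSO wells and 100% = DMSO wells without ATP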
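Test system: untransfected parental CHO cell line. Compound: one dose, 5.6 µM nominal. Detection: intracellular calcium via Fluo-8 no-wash fluorescent dye. Measure: % inhibition. Benchmarks: ATP-challenged DMSO wells low, unchallenged DMSO wells high.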
OX1R antag-1: blocks the human orexin 1 receptor; CHO/OX1R cells, Fluo-8 calcium fluorescence, orexin A; inhibition, % at 5 µM; actives 0.43% (n = 330,000); AID 434989;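 active means inhibition above its plate's threshold, mean inhibition of all tested compounds on the plate plus 3 SD, cut at about 37% in these data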;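 further: 0% = orexin A challenge wells and 100% = SB-334867-A antagonist wells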
Target sequence (O43613 whole entry, looked up): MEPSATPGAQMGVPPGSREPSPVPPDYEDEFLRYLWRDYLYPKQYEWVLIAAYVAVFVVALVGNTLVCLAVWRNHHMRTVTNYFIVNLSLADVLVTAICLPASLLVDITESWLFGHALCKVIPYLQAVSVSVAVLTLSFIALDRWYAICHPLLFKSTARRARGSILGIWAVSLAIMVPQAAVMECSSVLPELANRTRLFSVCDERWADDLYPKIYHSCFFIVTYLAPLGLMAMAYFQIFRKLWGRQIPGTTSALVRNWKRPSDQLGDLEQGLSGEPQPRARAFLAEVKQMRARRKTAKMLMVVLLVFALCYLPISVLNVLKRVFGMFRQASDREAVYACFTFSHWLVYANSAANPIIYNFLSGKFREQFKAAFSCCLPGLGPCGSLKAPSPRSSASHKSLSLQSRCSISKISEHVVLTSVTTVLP
TAAR1 antagonist: human TAAR1 antagonism | Q96RJ0 | CHO RD-HGA16 TAAR1, Fluo-8 calcium fluorescence, antagonist | inhibition, % at 3 µM | actives 1.5% (n = 360,000) | AID 624466;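 active means inhibition above a per-plate cutoff, the mean inhibition of test compounds on that plate plus 3 SD, cut at about 49% in these data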;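 further: 0% = DMSO plus EC80 beta-PEA response and 100% = DMSO alone without agonist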
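Assay system: CHO-derived RD-HGA16 cells stably expressing human TAAR1 plus Gα16. Timing: 140 s kinetic read after compound, 140 s after agonist. Technique: kinetic Fluo-8 calcium fluorescence measurement. Measure: % inhibition of agonist calcium response.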
GPR7 antag: blocks human GPR7 receptor signaling; P48145; GPR7-expressing cells, fluorescence antagonist assay; inhibition, % at 4.4 µM; actives 1.1% (n = 290,000); AID 1861; in the data active means inhibition above about 16%, passing the limit was not always enough;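 further: cells stimulated with the agonist NPW; 0% = agonist with vehicle and 100% = vehicle without agonist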
Target sequence (P48145 whole entry, looked up): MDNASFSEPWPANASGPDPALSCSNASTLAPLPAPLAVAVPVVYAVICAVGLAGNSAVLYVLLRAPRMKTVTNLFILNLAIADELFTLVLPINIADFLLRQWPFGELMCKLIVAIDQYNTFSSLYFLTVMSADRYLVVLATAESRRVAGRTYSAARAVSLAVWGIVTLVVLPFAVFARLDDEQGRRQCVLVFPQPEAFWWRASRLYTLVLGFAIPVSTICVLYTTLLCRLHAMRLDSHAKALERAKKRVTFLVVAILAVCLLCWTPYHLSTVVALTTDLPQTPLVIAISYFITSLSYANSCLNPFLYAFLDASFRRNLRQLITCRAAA
OX1R antag-2: blocks the human orexin 1 receptor; O43613; OX1R-expressing cells, FRET antagonist read-out; inhibition, % at 6.6 µM; actives 1.8% (n = 330,000); in the data active means inhibition mostly above about 38%, no sharp cut-off; inactive means mostly below about 40%;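 further: 0% = agonist challenge alone and 100% = reference antagonist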
TAAR1 nonsel count: nonselective antagonism, TAAR1 counter-screen; inhibition, % at 3 µM; counterscreen cell line, calcium fluorescence, antagonist mode; shares compounds with TAAR1 antagonist; actives 77% (n = 2,400); in the data active means inhibition above about 22%;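 further: CHO-Ga16 host cells stimulated with ATP at an EC80 level; 0% = agonist EC80 plus vehicle and 100% = vehicle without agonist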
TAAR1 antag conf: human TAAR1 antagonism, confirmed | shares compounds with TAAR1 antagonist | TAAR1-expressing cells, fluorescence antagonist read-out | inhibition, % at 3 µM | actives 40% (n = 2,400) | AID 651785; in the data active means inhibition above about 49%;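 further: CHO-Ga16 host cells challenged with agonist PEA near its EC80; 0% = agonist at EC80 plus vehicle and 100% = vehicle with no agonist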
Ga16 nonsel ag: nonselective Ga16 agonist in TAAR1 antagonist counter-screen; actives 18% (n = 2,400); Ga16-expressing cells, calcium fluorescence, agonist counterscreen; activation, % at 3 µM; shares compounds with TAAR1 antagonist; AID 651953; in the data active means activation above about 12%;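 further: 0% = vehicle wells and 100% = saturating stimulus response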
TAAR1 ag counter: counter-screen for human TAAR1 antagonists: TAAR1 agonists; shares compounds with TAAR1 antagonist; actives 2% (n = 2,400); activation, % at 3 µM; AID 651955; hTAAR1 cell line, fluorescence activation, agonist mode; in the data active means activation above about 37%;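 further: CHO cells stably expressing TAAR1 with calcium dye readout; 0% = DMSO vehicle and 100% = full agonist response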
* = called active by the depositor; . = not tested or not shown.

SMILES | TAAR1 ag | CHO parental Ca | OX1R antag-1 | TAAR1 antagonist | GPR7 antag | OX1R antag-2 | TAAR1 nonsel count | TAAR1 antag conf | Ga16 nonsel ag | TAAR1 ag counter
CC1Cc2ccccc2N1C(=O)c1cc2c(=O)n3ccccc3nc2n1C (centres undefined) | 17 | -20 | -19 | 56* | -14 | 10 | 27* | 49* | 12* | 18
CN(C(=O)c1cnc(N2CCN(c3ncccn3)CC2)c2ccccc12)c1ccc(Cl)cc1 | 14 | -20 | -34 | 51* | -9 | 6 | 15 | 39 | 8 | 13
COc1ccc(-c2cc(-c3nnc(COC(=O)C4CC4C)o3)c3ccccc3n2)cc1OC (centres undefined) | 11 | -16 | -25 | 65* | -9 | 20 | 21 | 41 | 5 | 1
Brc1ccc2nc(-c3ccc(CN4CCC(c5nc6ccccc6[nH]5)CC4)cc3)c(-c3ccccc3)nc2c1 | 25 | . | . | 86* | . | . | 56* | 68* | 20* | 37*
Cc1ccc(-c2csc(NC(=O)Cn3cnc4c3c(=O)n(C)c(=O)n4C)n2)cc1C | 8 | -14 | -19 | 6 | -4 | 26 | . | . | . | .
Cc1cc(/C=N\NC(=O)c2cccs2)c(C)n1-c1ccc2ncccc2c1 | 10 | -28 | 8 | 103* | 19 | 38 | 34* | 98* | 12* | 12
c1ccc(Oc2ccc(-n3cnnn3)cc2)cc1 | -1 | 1 | -2 | 105* | 10 | 11 | 8 | 2 | 4 | 5
Cc1cc(C(=O)COC(=O)Cn2c(C(F)(F)F)nc3ccccc32)c(C)n1Cc1ccco1 | 10 | -32 | -27 | 51* | 4 | 12 | 17 | 26 | 10 | 13
O=C(NCCC1=CCCCC1)c1cc(COc2c(F)cccc2F)on1 | 8 | -24 | -26 | -17 | 0 | 6 | . | . | . | .
Cc1c(/C=N/NC(=O)c2ccccc2O)c2ccccn2c1C(=O)c1ccc(F)cc1 | 13 | 11 | 30 | 93* | -8 | 32 | 48* | 94* | 12* | 10
CC(C)(C)c1cnnn1-c1ccc(NC(=O)c2ccc(Br)o2)cc1 | 7 | -13 | -24 | 58* | -14 | 17 | 12 | 16 | 2 | -1
O=C(N/N=C/c1cc2c(cc1Cl)OCO2)c1cccc(Br)c1 | -2 | 7 | -5 | -22 | -16 | 11 | . | . | . | .
CCC(c1nnnn1C(C)(C)C)N1CCN(C2CCCC2)CC1 (centres undefined) | 11 | 2 | -17 | -2 | -1 | 12 | . | . | . | .
C=CC[C@@H](CC(=O)N(CCO)Cc1ccccc1)C(=O)N[C@H](COC(=O)[C@@H](CC=C)Cc1ccc(F)cc1)Cc1ccccc1 | 11 | -9 | 29 | 75* | . | 5 | 27* | 48 | 7 | 7
COc1cc(CC(=O)N2c3ccccc3N=C(c3ccccc3)C2C(=O)NCc2ccccc2)cc(OC)c1 (centres undefined) | 0 | . | . | -18 | . | . | . | . | . | .
CC(NC(=O)c1ccncc1)c1ccc(Br)cc1 (centres undefined) | 3 | 1 | -6 | 7 | . | 13 | . | . | . | .
CCc1ccccc1N/N=C(/C)c1c(O)cc(C)oc1=O | -1 | -6 | -10 | -3 | 1 | 3 | . | . | . | .
Cc1sc2ncnc(N3CCC(C(=O)N(C)CC(=O)Nc4cccc(F)c4)CC3)c2c1C | 18 | . | . | 68* | . | . | 32* | 55* | 13* | 12
COc1ccccc1Nc1ncc(C(=O)N2CCN(Cc3ccc(OC)c(OC)c3OC)CC2)c2ccccc12 | 9 | -9 | -37 | 71* | -2 | 12 | 27* | 45 | 5 | 4
COCCCOc1cc(NCc2ccccc2)c2ncn(C(C)C)c2c1 | 15 | -19 | -22 | -9 | . | 14 | . | . | . | .
CCOCCCn1c(SCc2nc3ccccc3s2)nc2ccccc2c1=O | 12 | -35 | -38 | 49* | 2 | -1 | 19 | 38 | 6 | 23
O=c1[nH]cnc2nn(-c3ccccc3)nc12 | 7 | -7 | -25 | 1 | 1 | 20 | . | . | . | .
O=C(NC[C@H]1CCCO1)c1cccc2c1C(=O)c1ccc(-c3ccc(F)cc3OCc3ccccc3)cc1S2(=O)=O | 19 | -4 | 7 | 69* | . | 16 | 37* | 51* | 8 | 8
COc1ccc2nc(-c3ccc(CN4CCC(c5nc6ccccc6[nH]5)CC4)cc3)c(-c3ccccc3)nc2c1 | 17 | . | . | 76* | . | . | 34* | 40 | 11 | 20
COc1ccc(NC(=O)Cn2c3ccccc3c3nc4n(c(=O)c32)CCS4)cc1OC | 0 | -14 | 17 | -12 | -5 | 25 | . | . | . | .
SMILES | TAAR1 ag | CHO parental Ca | OX1R antag-1 | TAAR1 antagonist | GPR7 antag | OX1R antag-2 | TAAR1 nonsel count | TAAR1 antag conf | Ga16 nonsel ag | TAAR1 ag counter
Cc1sc2ncnc(N3CCC(C(=O)N(C)CC(=O)Nc4ccccc4Cl)CC3)c2c1C | 11 | -17 | -14 | 64* | 13 | 14 | 25* | 41 | 9 | 5
COc1ccc(C2=NOC(Cn3nc(C(=O)NCc4ccco4)cc3-c3ccccc3)C2)cc1 (centres undefined) | 19 | -9 | -13 | 66* | . | 29 | 34* | 56* | 9 | 6
COc1ccc(-c2cc(-c3ccc(O)cc3)nc(N)c2C#N)cc1OC | 13 | -18 | -14 | 50* | 0 | 6 | 26* | 46 | 8 | 15
COc1ccc(CNC(=O)CN(Cc2ccc(C)cc2)S(=O)(=O)c2ccc(Cl)cc2)cc1 | 13 | -4 | -10 | 59* | -18 | 12 | 38* | 36 | 6 | 6
COc1ccc(/C=C/C(=O)Nc2ccc(C)c(S(=O)(=O)N3CCOCC3)c2)cc1 | 19 | -11 | 7 | 65* | . | 10 | 31* | 45 | 13* | 10
COc1ccc(-n2nc(C(=O)NCC(=O)N3CCC(C)CC3)c3ccccc3c2=O)cc1Cl | 3 | -23 | -125 | 49* | 8 | 15 | 17 | 35 | 5 | 1

Compound activity (PubChem BioAssay)
